Results on one compound are retold here after paper PMC3716464 (Angewandte Chemie (International ed. in English), 2009).

This assay has as its system b(h)CAII. In words: dot blot detection of b. The class given is binding, bovine; human. The following applies: biligand in 0.1% serum, compared with triligand in 10% porcine serum. In short, it runs like this:
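Dot blot with the test peptide as capture agent for b(h)CAII in 10% porcine serum, varying protein amount to find the detection limit. For comparison, the biligand anchor served as capture agent in 0.1% serum.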

With `C#CC[C@@H](N)C(=O)N[C@H](CCCCN)C(=O)N[C@H](Cc1c[nH]c2ccccc12)C(=O)N[C@H](CC(C)C)C(=O)N[C@H](Cc1c[nH]c2ccccc12)C(=O)NCC(=O)N[C@H](CC(C)C)C(=O)N[C@@H](CCCCn1cc(C[C@@H](NC(=O)[C@@H](CCCCN)NC(=O)[C@@H](Cc2ccccc2)NC(=O)[C@@H](Cc2c[nH]c3ccccc23)NC(=O)[C@@H](CC(C)C)NC(=O)[C@@H](CCCCN)NC(=O)[C@H](N)CC(C)C)C(N)=O)nn1)C(N)=O` [(D-Pra)-kwlwGl-Tz1-kfwlkl], the “reduction in sensitivity (biligand anchor as capture agent versus triligand)” value is recorded as “more than 10 fold”.
